The species named for assay [1] is Rattus norvegicus. Put plainly: Antagonist dissociation constant in rat spleen, number of determinations => 3. Conditions: read-out: pA2 (converted).
The species named for assay [2] is Rattus norvegicus. Put plainly: Antagonist dissociation constant in rat vas deferens, number of determinations => 3. The following applies: read-out: pA2 (converted).
The species named for assay [3] is Canis familiaris. Put plainly: (§1) Intraurethral pressure (IUP) in Beagle dogs values are expressed as pseudo pA2 values. The class given is functional, Canis lupus familiaris, Urethra.
The species named for assay [4] is Rattus norvegicus. Put plainly: Pseudo ED50 in Spontaneously Hypertensive Rat (SHR) model. Number determinations => 3. In kind it is functional. A digest of the protocol:
(§2)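 Male SHR (300-325 g), briefly anesthetized with Penthrane, catheterized in femoral artery (MAP) and vein (dosing). After 2.5 h recovery and a 30 min predose control period, one iv antagonist dose per rat in an ascending paradigm; MAP and HR recorded over 60 min. Trapezoidal AUC of percent change in MAP (T60 AUC); ED50 is the dose lowering MAP by 50% of normotensive.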

The species entered for assay [5] is Canis familiaris. Briefly: Antagonist dissociation constant in dog prostate. Conditions: Canis lupus familiaris, Prostate gland, read-out: pA2 (converted).
The species entered for assay [6] is Rattus norvegicus. Put plainly: Antagonist dissociation constant in rat spleen. The following applies: read-out: pA2 (converted).
The species entered for assay [7] is Rattus norvegicus. Put plainly: Antagonist dissociation constant in rat vas deferens. Conditions: read-out: pA2 (converted).
Assay [8] deals with T1, Alpha-1D adrenergic receptor (Rattus norvegicus, UniProt P23944).
T1 sequence (P23944 whole entry): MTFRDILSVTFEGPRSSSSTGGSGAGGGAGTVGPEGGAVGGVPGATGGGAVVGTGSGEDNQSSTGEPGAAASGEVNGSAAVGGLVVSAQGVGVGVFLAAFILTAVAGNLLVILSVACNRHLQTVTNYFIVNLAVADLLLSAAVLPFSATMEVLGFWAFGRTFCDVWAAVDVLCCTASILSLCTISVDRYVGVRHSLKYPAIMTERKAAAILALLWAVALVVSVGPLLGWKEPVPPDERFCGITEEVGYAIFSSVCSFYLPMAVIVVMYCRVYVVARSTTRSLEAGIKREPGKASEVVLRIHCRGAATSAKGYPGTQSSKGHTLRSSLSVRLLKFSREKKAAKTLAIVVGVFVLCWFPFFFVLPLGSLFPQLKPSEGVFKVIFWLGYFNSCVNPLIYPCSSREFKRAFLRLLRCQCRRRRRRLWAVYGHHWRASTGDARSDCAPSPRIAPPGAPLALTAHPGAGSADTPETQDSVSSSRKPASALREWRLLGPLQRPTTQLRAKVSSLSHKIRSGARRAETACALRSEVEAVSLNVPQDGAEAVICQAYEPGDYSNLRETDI
Briefly: In vitro binding affinity using [3H]prazosin as radioligand against alpha-1D adrenergic receptor expressed in LTK cell. In kind it is cell-based. In outline:
(§3)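 Membranes from mouse LTK- fibroblasts stably expressing cloned hamster α1B or rat α1D, grown in roller bottles, frozen in liquid N2 and stored at -70 °C. Incubated with [3H]-prazosin ~200 pM, ~0.1 mg protein per tube, in 50 mM Tris-HCl pH 7.4 for 60 min at 25 °C; nonspecific binding defined by 10^-5 M phentolamine (final).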

Assay [9] addresses T2, Alpha-1B adrenergic receptor (Mesocricetus auratus, UniProt P18841).
T2 sequence (P18841 whole entry): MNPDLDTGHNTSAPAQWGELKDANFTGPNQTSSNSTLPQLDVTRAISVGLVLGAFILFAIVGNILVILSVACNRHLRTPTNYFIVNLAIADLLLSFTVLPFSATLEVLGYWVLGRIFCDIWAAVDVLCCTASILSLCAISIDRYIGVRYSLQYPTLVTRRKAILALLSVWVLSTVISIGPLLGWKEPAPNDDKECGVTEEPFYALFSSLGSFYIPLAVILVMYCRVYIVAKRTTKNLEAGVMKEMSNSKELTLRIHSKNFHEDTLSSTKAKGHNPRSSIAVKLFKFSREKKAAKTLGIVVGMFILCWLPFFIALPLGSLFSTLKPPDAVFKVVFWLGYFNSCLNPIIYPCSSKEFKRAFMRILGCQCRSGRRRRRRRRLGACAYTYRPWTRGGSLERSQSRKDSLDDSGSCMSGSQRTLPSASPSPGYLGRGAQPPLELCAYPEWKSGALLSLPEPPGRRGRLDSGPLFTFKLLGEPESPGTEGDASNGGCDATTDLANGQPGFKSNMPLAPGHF
Put plainly: In vitro binding affinity using [3H]prazosin as radioligand against alpha-1B adrenergic receptor expressed in LTK cell. The class given is cell-based. A digest of the protocol:
as §3

The species named for assay [10] is Canis familiaris. Described as §1. Conditions: Canis lupus familiaris, Urethra, read-out: pA2 (converted).
Assay [11] is filed under the species Rattus norvegicus. Put plainly: Pseudo ED50 in Spontaneously Hypertensive Rat (SHR) model. In kind it is functional. In outline:
as §2

For assay [12], the species on record is Canis familiaris. Put plainly: Antagonist dissociation constant in dog prostate, number of determinations => 3. The following applies: Canis lupus familiaris, Prostate gland; read-out: pA2 (converted).
Assay [13] addresses T2, Alpha-1B adrenergic receptor. Briefly: In vitro binding affinity using [3H]prazosin as radioligand against adrenoceptor alpha 1b expressed in LTK cell. In kind it is cell-based. A digest of the protocol: as §3
Assay [14] addresses T1, Alpha-1D adrenergic receptor. Briefly: In vitro binding affinity using [3H]prazosin as radioligand against adrenoceptor alpha 1d expressed in LTK cell. The class given is cell-based. A digest of the protocol:
as §3

Assay [15] concerns the target T3, Alpha-1A adrenergic receptor (Rattus norvegicus, UniProt P43140).
T3 sequence (P43140 whole entry): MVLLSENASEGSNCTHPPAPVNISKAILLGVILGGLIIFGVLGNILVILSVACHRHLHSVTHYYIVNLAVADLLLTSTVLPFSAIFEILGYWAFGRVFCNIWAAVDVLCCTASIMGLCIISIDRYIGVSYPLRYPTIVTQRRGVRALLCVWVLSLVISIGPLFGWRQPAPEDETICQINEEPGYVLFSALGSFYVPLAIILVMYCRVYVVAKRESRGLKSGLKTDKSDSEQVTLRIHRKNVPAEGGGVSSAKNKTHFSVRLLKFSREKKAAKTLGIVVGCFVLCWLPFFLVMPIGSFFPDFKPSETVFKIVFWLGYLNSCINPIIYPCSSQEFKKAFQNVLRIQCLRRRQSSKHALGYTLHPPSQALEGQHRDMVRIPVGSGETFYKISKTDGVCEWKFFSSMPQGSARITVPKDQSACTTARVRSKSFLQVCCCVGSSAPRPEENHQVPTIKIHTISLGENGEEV
Briefly: In vitro binding affinity using [3H]prazosin as radioligand against adrenoceptor alpha 1A. In outline: (§4)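 Binding to pharmacologically defined α1A site in rat submaxillary gland membranes; [3H]-prazosin ~200 pM, nonspecific binding with 10^-5 M phentolamine (final); ~0.1 mg protein per tube in 50 mM Tris-HCl pH 7.4, 60 min at 25 °C.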

Assay [16] concerns the target T3, Alpha-1A adrenergic receptor. Briefly: In vitro binding affinity using [3H]prazosin as radioligand against alpha-1A adrenergic receptor. A digest of the protocol: as §4
For assay [17], the species on record is Rattus norvegicus. Put plainly: Determination of Pseudo pED50 in Spontaneously Hypertensive Rat (SHR) model. Number determinations => 3. The class given is functional. In outline:
as §2

The species entered for a further assay is Cricetulus griseus. Briefly: Ratio between Ki(alpha-1b)/Ki(alpha1A).
The species entered for assay [18] is Rattus norvegicus. Put plainly: Determination Pseudo pED50 in Spontaneously Hypertensive Rat (SHR) model. In kind it is functional. A digest of the protocol:
as §2

As to `COc1cc2nc(N(C)CCCNC(=O)C3CCCO3)nc(N)c2cc1OC` (stereo not given) [ALFUZOSIN], the figures for the Kb in the assay filed under Rattus norvegicus [1] and in the assay listed under Rattus norvegicus [2] were 4.9 nM and 24.5 nM, respectively. In the assay listed under Canis familiaris [3], this molecule returned an IUP of 6.87. This molecule also returned an SHR in the assay listed under Rattus norvegicus [4] of 6.58.
In the case of `COc1cccc2c1CC[C@H]1CN(CCn3c(=O)[nH]c4c(sc5cccnc54)c3=O)C[C@@H]21`, the Kb in the assay filed under Canis familiaris [5] is 0.776 nM; in the assay filed under Rattus norvegicus [6], 12.9 nM; in the assay listed under Rattus norvegicus [7], 1.17 nM; in the assay filed under Canis familiaris [10] it was 6.76 nM. Besides, the values for the Ki in assay [8] and in assay [9] were 0.51 nM and 3.39 nM, respectively. This molecule also had a pED50 in the assay listed under Rattus norvegicus [11] of 5.33.
For `COc1cccc2c1CC[C@H]1CN(CCn3c(=O)[nH]c4c(sc5ncc(Cl)nc54)c3=O)C[C@@H]21`, the Kb in the assay listed under Canis familiaris [12] was 0.447 nM; in the assay listed under Rattus norvegicus [1], 44.7 nM; in the assay filed under Rattus norvegicus [2], 1.1 nM. Besides, the Ki turned out to be 35.1 nM in assay [13], 3.83 nM in assay [14] and 0.69 nM in assay [15]. The same molecule had an IUP in the assay filed under Canis familiaris [3] of 8.28. The SHR in the assay filed under Rattus norvegicus [4] amounted to 4.77.
`COc1cccc2c1CC[C@H]1CN(CCn3c(=O)[nH]c4c(sc5ncccc54)c3=O)C[C@@H]21`: the Kb in the assay listed under Canis familiaris [5] is 1.66 nM; in the assay listed under Rattus norvegicus [6] it was 16.2 nM; in the assay filed under Rattus norvegicus [7], 2.24 nM; in the assay listed under Canis familiaris [10], 5.62 nM. The values for the Ki in [8], in [16] and in assay [9] were 0.69 nM, 0.59 nM and 6.12 nM, respectively. Moreover, the pED50 in the assay filed under Rattus norvegicus [17] turned out to be 5.35. In the assay listed under Cricetulus griseus, the Selectivity ratio came out at 10.4.
`COc1cc2nc(N3CCN(C(=O)C4CCCO4)CC3)nc(N)c2cc1OC` (stereo not given) [TERAZOSIN]: the Kb in the assay listed under Rattus norvegicus [1] was 2.51 nM. In addition, the IUP in the assay filed under Canis familiaris [3] is recorded as 7.02. The molecule further returned an SHR in the assay filed under Rattus norvegicus [4] of 6.64.
Consider `COc1cccc2c1CC[C@H]1CN(CCn3c(=O)[nH]c4c(sc5ccc(C)cc54)c3=O)C[C@@H]21`, for which the Ki in assay [8] amounted to 1.04 nM; in assay [16], 2.16 nM; in assay [9], 4.26 nM. For the same molecule, in the assay listed under Cricetulus griseus, the Selectivity ratio was 1.97.
For `COc1cccc2c1CC[C@H]1CN(CCn3c(=O)[nH]c4c(sc5c(OC)ccnc54)c3=O)C[C@@H]21`, the Ki in [8] was determined as 1.41 nM; in [16] it was 0.79 nM; in [9], 6.69 nM. Besides, the Selectivity ratio in the assay listed under Cricetulus griseus was 8.45.
Take `COc1cccc2c1CC[C@H]1CN(CCn3c(=O)[nH]c4c(sc5ccc([N+](=O)[O-])cc54)c3=O)C[C@@H]21`: the Ki was 1.31 nM in assay [8], 1.28 nM in assay [16] and 8.49 nM in [9]. In the assay filed under Cricetulus griseus, the Selectivity ratio is 6.64.
For the molecule `COc1cccc2c1CCC1CN(CCCCn3c(=O)[nH]c4c(sc5ccccc54)c3=O)CC21` (cis isomer), the figures for the Ki in assay [8], in [16] and in [9] were 4.77 nM, 7.43 nM and 9.95 nM, respectively. Also, the Selectivity ratio in the assay filed under Cricetulus griseus came to 1.33.
On to `COc1cccc2c1CC[C@H]1CN(CCn3c(=O)[nH]c4c(sc5cccc(C)c54)c3=O)C[C@@H]21`, for which the Ki in assay [8] is 0.88 nM; in assay [16], 1.29 nM; in assay [9], 6.95 nM. Besides, in the assay filed under Cricetulus griseus, the Selectivity ratio was determined as 5.38.
In the case of `COc1cccc2c1CC[C@H]1CN(CCn3c(=O)[nH]c4c(sc5nccnc54)c3=O)C[C@@H]21`, the values for the Ki in [8], in [16] and in assay [9] were 2.06 nM, 0.72 nM and 12.5 nM, respectively. Further, the Selectivity ratio in the assay filed under Cricetulus griseus is 17.3.
For the molecule `CCOc1ccccc1OCCN[C@H](C)Cc1ccc(OC)c(S(N)(=O)=O)c1` [TAMSULOSIN], the values for the Kb in the assay listed under Rattus norvegicus [1] and in the assay listed under Rattus norvegicus [2] were 0.204 nM and 0.339 nM, respectively. Besides, in assay [13], the inhibition constant (Ki) is 0.2 nM. Also, in the assay listed under Canis familiaris [3], the IUP worked out at 8.87. This molecule also registered an SHR in the assay listed under Rattus norvegicus [4] of 7.33.
As for `COc1cccc2c1CC[C@H]1CN(CCn3c(=O)[nH]c4c(sc5ccc(C(=O)N(C)C)cc54)c3=O)C[C@@H]21`, the Ki in [8] is 0.63 nM; in assay [16], 0.28 nM; in [9], 1.7 nM. In addition, in the assay listed under Cricetulus griseus, the Selectivity ratio came to 6.07.
In the case of `COc1cc2nc(N3CCN(C(=O)C4COc5ccccc5O4)CC3)nc(N)c2cc1OC` (stereo not given) [DOXAZOSIN], the Kb is 0.309 nM in the assay listed under Rattus norvegicus [6], 2.04 nM in the assay listed under Rattus norvegicus [7] and 75.9 nM in the assay filed under Canis familiaris [10]. In the assay listed under Rattus norvegicus [18], this molecule showed a pED50 of 6.5.
In the case of `COc1cccc2c1CC[C@H]1CN(CCn3c(=O)[nH]c4c(sc5ccc(Cl)nc54)c3=O)C[C@@H]21`, the figures for the Ki in assay [13], in assay [14] and in [15] were 4.15 nM, 0.61 nM and 0.38 nM, respectively.
For `COc1cccc2c1CCC1CN(CCn3c(=O)[nH]c4c(oc5ccccc54)c3=O)CC21` (cis isomer), the values for the Ki in assay [8], in [16] and in assay [9] were 0.68 nM, 2.17 nM and 5.39 nM, respectively. In the assay listed under Cricetulus griseus, the Selectivity ratio was 2.48.
